This note sets out measurements from ChEMBL document CHEMBL1156059, “Thienopyrimidine-based P2Y12 platelet aggregation inhibitors” (Bioorg Med Chem Lett, 2009).

Test [1] concerns the target T1, P2Y purinoceptor 12 (Homo sapiens, UniProt Q9H244). Description: Binding affinity to human recombinant P2Y12 receptor expressed on CHO cell membrane. It is filed as cell membranes. The procedure, abridged: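 Competition binding against 33P 2-MeSADP (added as a 1 nM solution) on membranes from CHO cells transfected with recombinant human P2Y12. Membranes were used at 10, 1 or 0.3 µg/well depending on method. Buffer contained 0.02% BSA, ascorbic acid and protease inhibitors. Cold 2-MeSADP (1.5 µM solution) served as control. Compounds were run as a seven-point threefold series from 10 µM, in triplicate. Plates were incubated 1 h at room temperature, then GF/B filtered and scintillation counted.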

Test [2] addresses T1, P2Y purinoceptor 12. Description: Binding affinity to human recombinant P2Y12 receptor expressed in CHO cell membrane in presence of HSA and human AGP. It is filed as cell membranes. The procedure, abridged: (§1)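 Same 33P 2-MeSADP filtration binding on recombinant human P2Y12 CHO membranes (1 or 0.3 µg/well), room temperature, 1 h. Membranes were prepared with 5X HSA (1.75%) and 5X AGP (0.075%). Compounds were run as a seven-point threefold series from 10 µM, in triplicate. Fold shift is the Ki with added protein divided by the Ki without protein.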

Test [3] is described as follows: Antiplatelet aggregatory activity in human platelet rich plasma assessed as inhibition of ADP-induced platelet aggregation. It is filed as functional. The procedure, abridged: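 Human PRP was obtained by centrifuging whole blood at 200g for 15 min at room temperature, then adjusted to 300,000 platelets/µL with autologous platelet-poor plasma (2380g spin). Stirred PRP was mixed with compound, and aggregation was started with 20 µM ADP. Aggregation was read as the increase in light transmittance on a microplate spectrophotometer. Each concentration was run in duplicate.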

The species entered for the next test is Homo sapiens. The experiment in a line: Ratio of Ki for human recombinant P2Y12 in presence of HSA and AGP to Ki for human recombinant P2Y12. The procedure, abridged: as §1

T1 sequence (Q9H244 whole entry): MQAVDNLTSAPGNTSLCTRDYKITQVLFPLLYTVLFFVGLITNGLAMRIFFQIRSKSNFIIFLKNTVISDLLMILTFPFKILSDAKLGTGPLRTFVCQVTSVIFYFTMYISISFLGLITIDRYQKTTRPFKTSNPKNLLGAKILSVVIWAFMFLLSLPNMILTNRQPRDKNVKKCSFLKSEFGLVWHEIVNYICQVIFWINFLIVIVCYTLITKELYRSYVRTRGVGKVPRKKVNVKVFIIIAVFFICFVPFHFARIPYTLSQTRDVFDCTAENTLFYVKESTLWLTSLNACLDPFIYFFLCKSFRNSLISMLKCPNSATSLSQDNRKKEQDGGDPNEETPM

On to `CCc1cc2c(N3CCN(C(=O)c4ccc(-c5ccccc5)cc4)CC3)nc(N3CCNCC3)nc2s1`, for which the Ki is 410 nM on P2Y purinoceptor 12 [1] and 397 nM on P2Y purinoceptor 12 [2]. Besides, in test [3], the IC50 turned out to be 45000 nM. The Ratio Ki in the test listed under Homo sapiens was found to be 1.
In the same order, the values of `CCc1cc2c(N3CCN(C(=O)c4ccc(-c5ccccc5)cc4)CC3)nc(N3[C@@H](C(N)=O)CC[C@H]3C(N)=O)nc2s1` are 4 nM, 21 nM, 3000 nM and 5.
Take `CCc1cc2c(N3CCN(C(=O)CCCCOc4ccccc4)CC3)ncnc2s1`: the IC50 in test [3] is 4000 nM.
With `CCc1cc2c(N3CCN(C(=O)c4ccc(-c5ccccc5)cn4)CC3)nc(NC(=O)NCCC(=O)O)nc2s1`, the Ki on P2Y purinoceptor 12 [1] is 37 nM; on P2Y purinoceptor 12 [2], 161 nM. For the same compound, in test [3], the IC50 stood at 42000 nM. Moreover, the Ratio Ki in the test listed under Homo sapiens was 4.3.
The matching figures for `CCc1cc2c(N3CCN(C(=O)COc4ccccc4)CC3)nc(NC(=O)NCCC(=O)O)nc2s1`: 539 nM, 593 nM, 25000 nM and 1.1.
In the same order, the values of `CCc1cc2c(N3CCN(C(=O)c4ccc(-c5ccccc5)cc4)CC3)nc(N3CCC(N)CC3)nc2s1` are 240 nM, 325 nM, 40000 nM and 1.3.
For `CCc1cc2c(N3CCN(C(=O)Oc4cccc5ccccc45)CC3)ncnc2s1`, the Ki at P2Y purinoceptor 12 [1] turned out to be 130 nM. Also, in test [3], the IC50 turned out to be 1250 nM.
The matching figures for `CCc1cc2c(N3CCN(C(=O)Cc4ccccc4)CC3)ncnc2s1`: 660 nM and 28000 nM.
For `CCc1cc2c(N3CCN(C(=O)c4ccc(-c5ccccc5)cc4)CC3)nc(N3CCCC(C(N)=O)C3)nc2s1` (stereo not drawn), the Ki came out at 31 nM on P2Y purinoceptor 12 [1] and 203 nM on P2Y purinoceptor 12 [2]. Also, the IC50 in test [3] was found to be 73000 nM. Moreover, the Ratio Ki in the test listed under Homo sapiens is 6.5.
As for `CCc1cc2c(N3CCN(C(=O)CC(F)(F)F)CC3)nc(NC(=O)NCCC(=O)O)nc2s1`, the Ki at P2Y purinoceptor 12 [1] came to 177 nM; at P2Y purinoceptor 12 [2], 172 nM. Further, the IC50 in test [3] came out at 18000 nM. In addition, the Ratio Ki in the test listed under Homo sapiens was 1.
Regarding `CCc1cc2c(N3CCN(C(=O)CC(C)C)CC3)ncnc2s1`, the Ki on P2Y purinoceptor 12 [1] amounted to 2100 nM. Moreover, in test [3], the IC50 amounted to 8000 nM.
For the compound `CCc1cc2c(N3CCN(C(=O)c4ccc(-c5ccccc5)cc4)CC3)nc(NC(=O)NCCC(=O)O)nc2s1`, the Ki at P2Y purinoceptor 12 [2] amounted to 10 nM. The IC50 in test [3] was found to be 5000 nM. Also, in the test listed under Homo sapiens, the Ratio Ki stood at 3.3.
Consider `CCc1cc2c(N3CCN(C(=O)Cc4ccc(F)c(F)c4)CC3)nc(NC(=O)NCCC(=O)O)nc2s1`, for which the Ki at P2Y purinoceptor 12 [1] was 68 nM; at P2Y purinoceptor 12 [2], 140 nM. Besides, the IC50 in test [3] is 34000 nM. The Ratio Ki in the test listed under Homo sapiens amounted to 2.
On to `CCc1cc2c(N3CCN(C(=O)c4ccc(-c5ccccc5)cc4)CC3)nc(NCCC(=O)O)nc2s1`, for which the Ki at P2Y purinoceptor 12 [2] stood at 122 nM. Also, the IC50 in test [3] is 57000 nM. Besides, the Ratio Ki in the test filed under Homo sapiens worked out at 15.
Regarding `CCc1cc2c(N3CCN(C(=O)CCOc4ccccc4)CC3)nc(NC(=O)NCCC(=O)O)nc2s1`, the Ki at P2Y purinoceptor 12 [1] was 213 nM; on P2Y purinoceptor 12 [2], 783 nM. The IC50 in test [3] is 86000 nM. Further, the Ratio Ki in the test filed under Homo sapiens stood at 3.7.
In the same order, the values of `CCc1cc2c(N3CCN(C(C)=O)CC3)nc(NC(=O)NCCC(=O)O)nc2s1` are 460 nM, 380 nM, 38000 nM and 0.8.
As to `CCc1cc2c(N3CCN(C(=O)c4ccc(-c5ccccc5)cc4)CC3)ncnc2s1`, the Ki on P2Y purinoceptor 12 [1] turned out to be 29 nM. Besides, in test [3], the IC50 turned out to be 7000 nM.
`CCc1cc2c(N3CCN(C(=O)c4ccc(-c5ccccc5)cc4)CC3)nc(NC[C@@H](O)CO)nc2s1`: the Ki on P2Y purinoceptor 12 [1] was 19 nM; at P2Y purinoceptor 12 [2], 75 nM. In addition, the IC50 in test [3] was found to be 11000 nM. Moreover, in the test filed under Homo sapiens, the Ratio Ki came out at 4.
In the same order, the values of `CCc1cc2c(N3CCN(C(=O)C(C)C)CC3)nc(NC(=O)NCCC(=O)O)nc2s1` are 36 nM, 46 nM, 4000 nM and 1.3.
The matching figures for `CCc1cc2c(N3CCN(C(=O)c4ccc(-c5ccccc5)cc4)CC3)nc(NCCO)nc2s1`: 37 nM, 163 nM, 21000 nM and 4.4.
Regarding `CCc1cc2c(N3CCN(C(=O)CC(F)(F)F)CC3)ncnc2s1`, on P2Y purinoceptor 12 [1], the inhibition constant (Ki) turned out to be 2990 nM. In test [3], the IC50 was 28000 nM.
As to `CCc1cc2c(N3CCN(C(=O)C(F)(F)F)CC3)ncnc2s1`, in test [3], the IC50 was 18000 nM.
With `CCc1cc2c(N3CCN(C(=O)c4ccc(-c5ccccc5)cc4)CC3)nc(N3CCC(O)C3)nc2s1` (stereo not drawn), the Ki at P2Y purinoceptor 12 [1] stood at 35 nM; on P2Y purinoceptor 12 [2] it was 241 nM. In addition, the IC50 in test [3] was 37000 nM. For the same compound, the Ratio Ki in the test filed under Homo sapiens turned out to be 7.
In the same order, the values of `CCc1cc2c(N3CCN(C(=O)c4ccc(-c5ccccc5)cc4)CC3)nc(N3CCN(C(=O)C(F)(F)F)CC3)nc2s1` are 839 nM, 1810 nM, more than 100000 nM and 2.
The matching figures for `CCc1cc2c(N3CCN(C(=O)c4ccc(-c5ccccc5)cc4)CC3)nc(N3CC(O)C3)nc2s1`: 27 nM, 297 nM, 30000 nM and 11.
The matching figures for `CCc1cc2c(N3CCN(C(=O)c4ccc(-c5ccccc5)cc4)CC3)nc(NCCCO)nc2s1`: 78 nM, 441 nM, 56000 nM and 5.6.
With `CCc1cc2c(N3CCN(C(=O)Cc4ccccc4)CC3)nc(NC(=O)NCCC(=O)O)nc2s1`, the Ki came out at 223 nM on P2Y purinoceptor 12 [1] and 231 nM at P2Y purinoceptor 12 [2]. The IC50 in test [3] stood at 16000 nM. Moreover, the Ratio Ki in the test filed under Homo sapiens came to 1.
The matching figures for `CCc1cc2c(N3CCN(C(=O)c4ccc(-c5ccccc5)cc4)CC3)nc(N3C[C@@H](O)C[C@H]3C(=O)O)nc2s1`: 5 nM, 31 nM, 4000 nM and 6.
The matching figures for `CCC(=O)N1CCN(c2nc(NC(=O)NCCC(=O)O)nc3sc(CC)cc23)CC1`: 295 nM, 367 nM, 16000 nM and 1.2.
Take `CCc1cc2c(N3CCN(C(=O)c4ccccc4)CC3)ncnc2s1`: the Ki on P2Y purinoceptor 12 [1] came out at 4400 nM.
For `CCc1cc2c(N3CCN(C(=O)COc4cccc(OC)c4)CC3)nc(NC(=O)NCCC(=O)O)nc2s1`, the inhibition constant (Ki) at P2Y purinoceptor 12 [1] was determined as 191 nM; on P2Y purinoceptor 12 [2] it was 447 nM. Further, the IC50 in test [3] turned out to be 39000 nM. Also, the Ratio Ki in the test filed under Homo sapiens amounted to 2.3.

As usually defined, the Ki is the dissociation constant of the complex between target and ligand, obtained from inhibition or displacement. For orientation: IC50 means the concentration that gives 50% inhibition.
